Experiments:
[1] = DPPH˙ radical scavenging assay; details: read-out: DPPH˙ scavenging activity (EC50); 37 °C 30 min, OD 540 nm; mean ± SD
Method in brief: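 Assay mixtures were 50 μL DPPH˙ working solution in ethanol plus 50 μL test compound in DMSO (sample solutions 0.02–20 mM). Ethanol replaced DPPH˙ in sample-control and blank wells. Mixtures were incubated at 37 °C for 30 min and read at OD 540 nm, in triplicate. Scavenging rate was calculated by formula. EC50 was derived by nonlinear regression from three independent experiments.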

L02 cells = assay: MTT assay for H2O2-treated L02 cells; assay type: cell-based; details: Homo sapiens, L02, read-out: L02 cell viability after H2O2
Method in brief: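 Cells were grown in RPMI-1640 with 10% FBS at 37 °C, 5% CO2. PC12 cells were seeded at 5 × 10^5 cells per mL and incubated 16 h; L02 cells at 1 × 10^5 cells per mL, 24 h. Test compound (final 10 μM, from 20 mM DMSO stock) or DMSO was added for 0.5 h. Then 10 μL H2O2 (1 mM in medium) or medium was added for 2 h, followed by MTT for 4 h.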

| Compound | EC50 [1] [µM] | viability at 10 µM (L02 cells) [%] |
| --- | --- | --- |
| O=C(O)c1cc(O)c(O)c(O)c1 [GA, gallic acid] | 50 ± 10 | 37.8 |
| O=C1O[C@H]([C@@H](O)CO)C(O)=C1O [VC, vitamin C] | 230 ± 90 |  |
